The source made the active and inactive calls. No cut-off for these calls is given here.
Key:
[1] = system: PC-3M; assay: Inhibition of human PC3M cell migration by wound-healing assay; format: functional, cell-based
[2] = system: MDA-MB-231; assay: Inhibition of human MDA-MB-231 cell migration by wound-healing assay; format: functional, cell-based
[3] = system: PC-3M; assay: Inhibition of human PC3M cell migration at 5 uM by wound-healing assay; format: functional, cell-based
[4] = system: PC-3M; assay: Effect on cell viability of human PC3M cells at 5 uM by flow cytometry; format: functional, cell-based
How it was run: (§1)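 Cells harvested straight from wound-healing assays by trypsinisation, washed twice with PBS, stained with ViaCount Flex reagent and run on a Guava EasyCyte flow cytometer, with EasyFit analysis separating viable cells from dead cells and debris. DMSO background control, 70% methanol death control, LY294002 control.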

[5] = system: MDA-MB-231; assay: Effect on cell viability of human MDA-MB-231 cells at 5 uM by microscopy based assay; format: functional
How it was run: (§2)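 Cells exposed during wound-healing assay, then stained with a live/dead kit. Live cells fluoresce green from esterase conversion of calcein AM to calcein; ethidium homodimer 1 enters membrane-damaged cells, giving red fluorescence on nucleic acid binding. Imaged by microscopy. Controls: DMSO (background), LY294002 7.5 µM, 0.1% saponin for 10 min (death).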

[6] = system: MDA-MB-231; assay: Inhibition of human MDA-MB-231 cell migration at 5 uM by wound-healing assay; format: functional, cell-based
[7] = system: PC-3M; assay: Effect on cell viability of human PC3M cells at 5 uM by microscopy based assay; format: functional; how it was run: as §2
[8] = system: MDA-MB-231; assay: Effect on cell viability of human MDA-MB-231 cells at 5 uM by flow cytometry; format: functional, cell-based; how it was run: as §1
[9] = Antiproliferative activity against human PC3M cells after 40 hrs by MTT assay; format: functional, cell-based; conditions: PC-3M
[10] = system: PC-3M; assay: Inhibition of human PC3M cell migration at 10 uM by wound-healing assay; format: functional, cell-based
How it was run: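 PC-3M scratch wound-healing migration assay with compound at 10 µM over 40 h. DMSO negative and LY294002 positive controls.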

## COc1cc(OC)c2c(c1)C(=O)C1=C(C2=O)C(O)OC(C)=C1 (configuration not stated)
[1]
  Activity: inactive
[2]
  Activity: inactive

## COc1cc(OC)c2c(O)c3c(c(OC(C)=O)c2c1)C[C@](C)(O)OC3
[1]
  Activity: inactive
[2]
  Activity: inactive

## COc1cc(OC)c2c(O)c3c(c(OC(C)=O)c2c1)C=C(C)OC3
[1]
  Activity: inactive
[2]
  Activity: inactive

## COc1cc(OC)c2c(c1)C(=O)C1=C(COC(C)=C1)C2=O [DEHYDROHERBARIN]
[3]
  Activity: Active
[4]
  Activity: inactive
[5]
  Activity: inactive
[6]
  Activity: Active
[7]
  Activity: inactive
[8]
  Activity: inactive
[9]
  IC25: 2200 nM
  IC50: 3500 nM

## COc1cc(OC)c2c(c1)C(=O)C1=C(CO[C@@](C)(O)C1)C2=O
[10]
  Activity: Active

## COc1cc(OC)c2c(OC(C)=O)c3c(c(OC(C)=O)c2c1)C=C(C)OC3
[1]
  Activity: inactive
[2]
  Activity: inactive
